Compounds with a hit are over-represented: about 1.5% of the library has one in this group of screens.
Mot1-301 SUMO: yeast Mot1-301 growth rescue at high temperature, primary screen, SUMOylation pathway inhibitor project, S. cerevisiae, ATP luminescence, 38.5C; S. cerevisiae Mot1-301 growth rescue; percent above DMSO median, 100 means doubled; growth rescue, % at 18.8 µM; 320,000 compounds, 1% hits;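 active = every valid replicate shows activation above 250% relative to neutral control wells; inactive = the rest, any valid replicate at or below 250%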;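 note: OY570 slx delta 5 strain wells were the positive control but not used for scaling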
Cneo AK release: Cryptococcus neoformans cell lysis inducers, primary screen, AK release luminescence, single concentration. AID 651654, 2012. C. neoformans lysis, adenylate kinase release luminescence, 4 h; normalised: neutral wells 0, clomiphene wells 100. lysis activity, % at 15 µM. 360,000 compounds, 0.2% hits;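 active = mean lysis activity across replicates of at least 80%, whatever share of replicates individually reach that level; inactive = mean lysis activity below 80%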
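Assay system: C. neoformans cells. Amount: yeast cell density of 5 × 10^6 cells/mL. Technique: AK luminescence. Buffer or medium: YPD. Times: static 4 h at 37 °C with compound, 1 h detection. Dosing: single-point compound dose. Read-out: lysis from increased AK signal.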
C2C12 statin: suppressors of statin myotoxicity in C2C12 myotubes, primary screen, cell-based, single point, plate reader. rescue of ATP level, % at 7.49 µM. 330,000 compounds, 0.78% hits. AID 602340, 2012. C2C12 myotubes + simvastatin, ATP luminescence, 48 h; scaled: DMSO 0, geranylgeraniol control 100;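 active = mean ATP rescue above about 67%, or every replicate alone reaching that limit, limit read from the data, passing the limit was not always enough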;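 note: myotubes were challenged with 10 µM simvastatin during compound exposure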
Mot1 SUMO dose: growth restoration of Mot1-301 yeast on galactose, dose response, SUMO pathway inhibitor project, whole organism, S. cerevisiae, ATP luminescence, cherry-picked samples. 2,300 tested, under 10 active. shares compounds with Mot1-301 SUMO. S. cerevisiae Mot1-301 galactose growth, 24 h; -100 = growth of slx-deleted rescue strain. growth activity, percent, % at 42 µM. AID 493004, 2010;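 active = Signal drops as the depositor expects, and the fitted half-maximal dose is no more than ten times the top valid tested dose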;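 note: more negative values mean stronger growth rescue toward the control strain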
* hit, by the source's call; [ ] = remark or other dose.

Results for O=C(NCc1ccc(F)cc1)C1CCC(CNS(=O)(=O)c2cccs2)CC1 (configuration not stated) ?
Mot1-301 SUMO: 137; Cneo AK release: 3; C2C12 statin: -29

Results for C[C@H](O)C#Cc1ccc2c(c1)O[C@H](CN(C)C(=O)C1CCCCC1)[C@@H](C)CN([C@@H](C)CO)S2(=O)=O ?
Cneo AK release: 0; C2C12 statin: -12

What do the screens show for `CCOc1ccc(NC(=O)CNc2ccc(C)cc2Cl)cc1`?
Mot1-301 SUMO: 811*; Cneo AK release: -8; Mot1 SUMO dose: -1

What do the screens show for `COc1cccc2[nH]c(=O)c(-c3ccccc3)cc12`?
Mot1-301 SUMO: 453*; Cneo AK release: -1; C2C12 statin: -9; Mot1 SUMO dose: -1

What do the screens show for `CC(C)NC(=O)N(C)C[C@@H]1OCCCC[C@H](C)Oc2ccc(NS(=O)(=O)c3ccc(Cl)cc3)cc2C(=O)N([C@@H](C)CO)C[C@@H]1C`?
Cneo AK release: -5

How did CC(=O)c1cccc(NC(=O)c2ccc(OC3CSC3)cc2)c1 do in these assays?
Mot1-301 SUMO: 7

How did CCCNC(=O)Cn1sc2nc(C)cc(C)c2c1=O do in these assays?
Mot1-301 SUMO: 423*; Mot1 SUMO dose: 0

How did CC(C)NC(=O)Nc1ccc2c(c1)CC(=O)N([C@H](C)CO)C[C@@H](C)[C@@H](CN(C)Cc1ccc3c(c1)OCO3)O2 do in these assays?
Cneo AK release: 0; C2C12 statin: -16

What do the screens show for `C[C@H]1CN([C@@H](C)CO)C(=O)CCCn2cc(nn2)CO[C@H]1CN(C)C(=O)Nc1ccc(-c2cccs2)cc1`?
Cneo AK release: 3; C2C12 statin: 6

Results for S=C(NCCc1ccccc1)Nc1ccccc1Cl ?
Mot1-301 SUMO: 530*; Cneo AK release: 9; C2C12 statin: -25; Mot1 SUMO dose: 0

What do the screens show for `CCOC(=O)c1ccc(NC(=O)N2CCCCCC2)cc1`?
Mot1-301 SUMO: 9; Cneo AK release: -10; C2C12 statin: -5

Results for Cc1cccc(N/N=C2/COC(C)(C)CC2=O)c1 ?
Mot1-301 SUMO: 53; Cneo AK release: 2; C2C12 statin: 9

What do the screens show for `CCOC(=O)c1c(/N=C/C2C(=O)CCCC2=O)sc2c1CCCC2`?
Mot1-301 SUMO: 467*; Mot1 SUMO dose: 0

How did C[C@H](CO)N1C[C@H](C)[C@H](CN(C)C(=O)Nc2ccc(F)cc2)Oc2ncc(-c3ccc(C#N)cc3)cc2C1=O do in these assays?
Cneo AK release: -1; C2C12 statin: -8

What do the screens show for `Cc1ccc(-n2nnnc2SCC#N)cc1`?
Mot1-301 SUMO: 716*; Cneo AK release: -7; Mot1 SUMO dose: 0

Results for CCCNC(=O)[C@@H]1[C@@H](CO)[C@@H]2Cn3c(ccc(-c4ccc(F)cc4)c3=O)[C@H]1N2CC ?
Cneo AK release: 2; C2C12 statin: -7

How did Cc1ccc(S(=O)(=O)N[C@@H]2CC[C@@H](CC(=O)NCCc3ccncc3)O[C@H]2CO)cc1 do in these assays?
Cneo AK release: 67; C2C12 statin: -1

Results for Fc1ccccc1N1CCN(c2nnnn2-c2ccccc2)CC1 ?
Mot1-301 SUMO: 7; Cneo AK release: -3; C2C12 statin: 25

What do the screens show for `Nc1ccc(S(=O)(=O)NNC(=O)C(=O)NNc2ccccc2)cc1`?
Mot1-301 SUMO: 405*; Cneo AK release: 4; C2C12 statin: -3; Mot1 SUMO dose: 0

Results for CO[C@H](CN(C)C(=O)c1ccc2c(c1)OCO2)[C@@H](C)CN([C@@H](C)CO)S(=O)(=O)c1ccccc1 ?
Cneo AK release: 9; C2C12 statin: 7

What do the screens show for `COc1ccc(C#Cc2cnc3c(c2)C(=O)N([C@H](C)CO)C[C@H](C)[C@H](CN(C)Cc2ccccc2)O3)cc1OC`?
Cneo AK release: -1; C2C12 statin: inconclusive

What do the screens show for `COc1cccc(NC(=O)N[C@H]2C=C[C@@H](CC(=O)Nc3ccccc3)O[C@H]2CO)c1`?
Cneo AK release: 47; C2C12 statin: 8

Results for N#Cc1c(/N=C/c2cccs2)sc2c1CCC2 ?
Mot1-301 SUMO: 11; Cneo AK release: -3; C2C12 statin: 3

Results for Cc1ccc(N(C(=O)CNC(=O)c2ccco2)C(C(=O)NC2CCCCC2)c2cccnc2)cc1C (configuration not stated) ?
Mot1-301 SUMO: -2; Cneo AK release: 2; C2C12 statin: 18

How did C[C@@H]1CCCCO[C@H](CN(C)S(=O)(=O)c2cn(C)cn2)[C@H](C)CN([C@@H](C)CO)C(=O)c2cc(NC(=O)c3ccncc3)ccc2O1 do in these assays?
Cneo AK release: 0

What do the screens show for `O=C(C[C@@H]1C=C[C@H](NC(=O)c2cccc(F)c2)[C@H](CO)O1)NCc1ccccc1`?
Cneo AK release: -1; C2C12 statin: -7

How did O=C(NCc1ccco1)C1CC(=O)N(c2ccc(Cl)cc2)C1 (configuration not stated) do in these assays?
Mot1-301 SUMO: 648*; Mot1 SUMO dose: -1

How did [N-]=[N+]=CC(=O)C(c1ccccc1)(c1ccccc1)c1ccccc1 do in these assays?
Mot1-301 SUMO: 44; Cneo AK release: 0

How did CCC1SC2=NC(C)=C(C(=O)OCCOC)C(c3ccc(C(=O)OC)cc3)N2C1=O (configuration not stated) do in these assays?
Mot1-301 SUMO: 832*; Cneo AK release: -1; C2C12 statin: -8; Mot1 SUMO dose: -1

How did CN(C(=O)CSc1nnc(-c2cccc(F)c2)n1N)C1CCS(=O)(=O)C1 (configuration not stated) do in these assays?
Mot1-301 SUMO: 401*; Mot1 SUMO dose: 0

How did CO[C@H]1CN(C)C(=O)c2ccc(NC(=O)c3ccccc3)cc2OC[C@@H](C)N(C(=O)C2CC2)C[C@@H]1C do in these assays?
Cneo AK release: -1; C2C12 statin: 1

What do the screens show for `NC(=O)c1ccccc1NC(=O)c1ccc2ccccc2c1`?
Mot1-301 SUMO: -8; Cneo AK release: -24; C2C12 statin: -7

How did Cc1cc(-c2ccccc2)n(-c2ccc(C(=O)NC(C)C)cc2)n1 do in these assays?
Mot1-301 SUMO: 645*; Cneo AK release: -4; C2C12 statin: 12; Mot1 SUMO dose: 0

What do the screens show for `C[C@@H]1CN([C@@H](C)CO)C(=O)c2cc(C3=CCCCC3)cnc2O[C@H]1CN(C)C(=O)Nc1ccc(F)cc1`?
Cneo AK release: 1; C2C12 statin: 42

What do the screens show for `N#CC1=C(SCC(N)=O)NC(=O)CC1c1ccccc1Cl` (configuration not stated)?
Mot1-301 SUMO: 613*; Cneo AK release: 1; Mot1 SUMO dose: 0

How did CC(=O)OCC(OC(C)=O)C(OC(C)=O)C(OC(C)=O)C(=O)Nc1ccccc1 (configuration not stated) do in these assays?
Mot1-301 SUMO: 386*; Mot1 SUMO dose: 0

What do the screens show for `CCOCC(=O)N1CCC(Cc2ccccc2)CC1`?
Mot1-301 SUMO: 26

Screens from PubChem.
